# Screening data deposited in PubChem BioAssay by The Scripps Research Institute Molecular Screening Center.
# A selection: hits, their analogues and other compounds. The true share with any hit is near 2.4%.
# HGIII-sPLA2 inh: Blocks human group III sPLA2 activity | Q9NZ20 | QFRET BODIPY PC-A2 liposome hydrolysis, fluorescence | inhibition, % at 12.2 µM | 370,000 tested, 0.56% active | AID 743126;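 active = inhibition above mean plus 3 SD of compounds lying within the high and low control bounds, cut at about 19% in these data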
# Target sequence (Q9NZ20 whole entry, looked up): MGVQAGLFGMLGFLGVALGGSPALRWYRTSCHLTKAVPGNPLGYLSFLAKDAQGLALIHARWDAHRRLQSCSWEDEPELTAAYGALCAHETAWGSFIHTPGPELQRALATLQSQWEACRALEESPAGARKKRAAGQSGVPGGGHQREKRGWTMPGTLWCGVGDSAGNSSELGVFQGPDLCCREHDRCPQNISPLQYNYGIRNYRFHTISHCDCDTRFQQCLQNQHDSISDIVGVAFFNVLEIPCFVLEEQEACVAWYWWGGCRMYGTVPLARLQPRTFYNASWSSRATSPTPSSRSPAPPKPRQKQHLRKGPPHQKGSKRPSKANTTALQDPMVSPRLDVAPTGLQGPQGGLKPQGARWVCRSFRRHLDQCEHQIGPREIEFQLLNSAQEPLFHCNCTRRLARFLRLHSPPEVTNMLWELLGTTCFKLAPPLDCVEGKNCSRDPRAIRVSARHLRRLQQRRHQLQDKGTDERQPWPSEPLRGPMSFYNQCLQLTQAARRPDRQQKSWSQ
# PfM18AAP inh: PfM18AAP enzyme inhibition. inhibition, % at 7.35 µM. AID 1822. 290,000 tested, 1.2% active. recombinant PfM18AAP, H-Glu-NHMec fluorogenic cleavage;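 active = inhibition above the campaign mean inhibition over all tested compounds plus 3 SD, cut at about 28% in these data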
# VIM-2 inh: blocks Pseudomonas aeruginosa VIM-2 metallo-beta-lactamase; 290,000 tested, 0.89% active; inhibition, % at 5.6 µM; purified VIM-2, nitrocefin hydrolysis, epi-absorbance fluorescence; AID 1527;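 active = inhibition above the mean of all tested compounds plus 3 SD, cutoff set per screening run, cut at about 7.5% in these data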;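 also: red hydrolysis product quenches plate fluorescence so inhibitors raise well fluorescence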
# IMP-1 inhibitor: blocks Pseudomonas aeruginosa IMP-1 metallo-beta-lactamase; 290,000 tested, 0.45% active; AID 1556; purified IMP-1, nitrocefin hydrolysis, epi-absorbance fluorescence; inhibition, % at 5.6 µM;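 active = inhibition above the mean plus 3 SD of all compounds in the same screening run, cut at about 4.5% in these data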
#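 System: purified IMP-1; amount: IMP-1 0.2 nM before substrate addition; compound: single dose, 5.6 µM; times: 25 °C, 15 min preincubation, 25 min reaction; signal: Epi-absorbance via hydrolysed-nitrocefin quenching of white-plate fluorescence, 480/530 nm, EDTA stop; benchmarks: DMSO with and without IMP-1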
# Numbers stand for hits; . = inactive; / = no result shown.
SMILES,HGIII-sPLA2 inh,PfM18AAP inh,VIM-2 inh,IMP-1 inhibitor
Cc1no[n+]([O-])c1COc1cccc(/C=N/Nc2nncn2N)c1,.,28,.,.
CC(C)C(=O)OCCCN1CCC2(CCC(c3ccccc3)CC2)C1=O (stereo not given),.,/,/,/
O=C(NCCCn1ccnc1)C(=O)NCC1OCCN1S(=O)(=O)c1ccccc1 (stereo not given),.,.,.,13
COc1ccc(NC2CCCN(Cc3cccc4cnccc34)C2)cc1OC (stereo not given),.,.,.,.
O=C(O)c1ccccc1C(=O)N1CCN(Cc2ccc3c(c2)OCO3)CC1,.,28.6,.,.
O=C1NC[C@H](CCCCN2C[C@@H](Cc3ccccc3)N(CC3CCCCC3)C(=O)C2=O)N(CCC2CCCCC2)C1=O,.,/,/,/
COc1cccc(NC(=O)NC2CCCCN(Cc3ccc(C)cc3)C2=O)c1 (stereo not given),.,/,/,/
Cn1c(SCC(=O)NNC(=S)Nc2ccccc2)nnc1-c1ccccc1,.,.,.,.
c1ccc(-c2ccc3c(c2)c2c4n3CCN=C4CCC2)cc1,.,.,.,5.3
CN1C(=O)C(Cl)(Cl)C(=O)c2ccccc21,/,38,.,.
CCCc1nc2c(Cl)cc(C(F)(F)F)cn2c1Cc1ccc(OC)cc1C,.,/,/,/
O=C1/C(=C/c2cccs2)SC(=S)N1NS(=O)(=O)c1ccccc1,.,.,.,9.0
N=C1SC(CC(=O)Nc2ccc([N+](=O)[O-])cc2)C(=O)N1c1ccccc1 (stereo not given),.,29.1,.,.
COc1ccc(S(=O)(=O)c2c(N)n(Cc3ccco3)c3nc4ccccc4nc23)cc1,.,.,.,5.6
Nc1ccc(Cn2ccc3c4c(N)nc(N)nc4ccc32)cc1,22,/,/,/
CCCCOCCCNC(=O)C[C@H]1C[C@@]2(C(=O)OC)C(=C[C@H](C3CCCC3)O[C@@H]2C)N(Cc2cccc3ccccc23)C1=O,.,/,/,/
CN(C)c1ccc(/C=C(\NC(=O)c2ccccc2)C(=O)NCCCn2ccnc2)cc1,.,.,.,5.4
CCOC(=O)c1c(NC(=O)CCS(=O)(=O)c2ccccc2)sc2c1CCN(C(C)C)C2,.,.,.,.
O=C(CSc1nnc(Cn2nnc(-c3ccccc3)n2)n1-c1ccccc1)Nc1ccccc1,.,.,.,4.7
Cc1ccc(CN2CCCCC(NC(=O)Nc3cccc([N+](=O)[O-])c3)C2=O)cc1 (stereo not given),.,/,/,/
Oc1c(Br)cc(Br)cc1CNc1ccccn1,.,.,.,.
CCCCN(CC)CCNC(=O)CCC(=O)Nc1ccc2nc(N3CCN(C)CC3)cc(C)c2c1,.,.,7.8,.
CCCCn1nnnc1NCc1ccc(N(CC)CC)cc1,.,31,.,.
O=C1/C(=C/c2ccco2)SC(=S)N1C1CCS(=O)(=O)C1 (stereo not given),.,31.5,.,.
COc1ccccc1C(=O)N/N=C/c1c[nH]c2ccccc12,.,.,.,.
SMILES,HGIII-sPLA2 inh,PfM18AAP inh,VIM-2 inh,IMP-1 inhibitor
C=CCN(C(=O)[C@@H](C1CC1)[C@@H](O)c1ccc(Cl)cc1)c1ccccc1,.,/,/,/
COc1ccc(CN2CCN(c3ncccn3)CC2)c(C)c1C,.,.,.,.
CC(NC(=O)c1cc(F)c(F)c(F)c1F)c1ccc(-n2ccnc2)cc1 (stereo not given),.,.,.,.
COc1ccc(C(=O)NCC2CCN(C(=O)C(=O)c3cccs3)CC2)cc1,.,/,/,/
Oc1cc2c(cc1O)C1c3ccc(O)c(O)c3OCC1(O)C2 (stereo not given),.,80,.,.
O=S1(=O)c2ccc(Br)cc2OC[C@@H](Cc2ccccc2)N1Cc1cn(CC2CCCCC2)nn1,.,/,/,/
CC(C)(c1ccccc1)c1ccc(OCCCNCCO)cc1,.,.,.,5.4
Cn1c(CCC(=O)Nc2cc(S(C)(=O)=O)ccc2Cl)nc2cc(S(=O)(=O)N3CCOCC3)ccc21,.,/,/,/
S=c1[nH]c(-c2ccccc2)cn1/N=C/c1cccc2ccccc12,.,.,.,.
CCc1nnc(N/N=C/c2c(F)cccc2Cl)n1N,.,.,.,.
CCc1ccc(NC(=O)CN(CC(=O)Nc2ccc(CC)cc2)CC(C)O)cc1 (stereo not given),.,.,.,18.2
O=C(NC1CCCCN(Cc2cccc(C(F)(F)F)c2)C1=O)c1cccc(F)c1 (stereo not given),.,/,/,/
O=C(CCN1C(=O)/C(=C/c2ccco2)SC1=S)Nc1ccc(O)cc1C(=O)O,.,.,.,.
CCCC(=O)N1CCC[C@]2(CC[C@@H](CCC(=O)N(CC)CC)O2)C1,.,/,/,/
CCc1ccc(C(=O)CSc2ncn[nH]2)cc1,.,28.1,.,.
O=C(Nc1ncc2c(n1)-c1ccccc1CC2)c1ccc(Cl)cc1,.,.,.,24
CCOc1cc(/C=C2\CCCc3c2nc2ccccc2c3C(=O)O)ccc1OC,.,.,.,6.9
C/C(C/C(C)=C1/SC(=S)NC1=O)=C1\SC(=S)NC1=O,.,29,.,.
CCN(CC)C(=O)c1cc2c(=O)n3cccc(C)c3nc2n1C,.,.,.,.
Cc1ccc(NC(=O)Nc2nc(-c3ccc(C)s3)cs2)cc1,.,28.1,.,.
COc1ccc(OC)c(N(CC(=O)N2CCOCC2)S(C)(=O)=O)c1,.,.,.,.
N#CCC[C@H]1CC[C@]2(CCCN(C(=O)C3CCCCC3)C2)O1,.,/,/,/
COc1ccc(-n2c(COc3ccccc3)nnc2SCC(=O)Nc2ccc3c(c2)OCCO3)cc1,.,/,/,/
CC1CCC2(CCC(=O)N2C[C@@H](O)c2ccccc2)CC1 (stereo not given in full),.,/,/,/
O=C(CCN1C(=O)/C(=C/c2ccco2)SC1=S)Nc1ccc(C(=O)O)c(O)c1,.,28.4,.,.
SMILES,HGIII-sPLA2 inh,PfM18AAP inh,VIM-2 inh,IMP-1 inhibitor
CCN1CCN(C(=O)C2=C(C(=O)O)CCCC2)CC1,.,.,.,13
N=c1c(C(=O)NC2CCCCC2)cc2c(=O)n3ccccc3nc2n1Cc1cccnc1,.,.,8.2,.
O=C(O)C1C2C=CC(C2)C1C(=O)NCCCN1CCCC1=O (stereo not given),.,.,.,11.8
Cn1c(C(=O)NCCN2CCOCC2)cc2c(=O)n3ccccc3nc21,.,.,8.3,.
CNC(=O)c1cn(-c2ccccc2)c(=O)c2ccccc12,.,.,.,6.1
CCN1CCN(Cc2ccc(NC(=O)c3ccc(C)c(NC(=O)c4cccc(-c5cn[nH]c(=O)c5)c4)c3)cc2C(F)(F)F)CC1,/,.,.,9.3
OCCN1CCN(c2nc(-c3ccccc3)c3cc(Br)ccc3n2)CC1,.,.,8.0,.
Cc1c(N=Cc2cc(Br)cc(Br)c2O)cccc1C(=O)O,.,34,.,.
COC(=O)[C@]12C[C@H](CC(=O)NCc3cccc4ccccc34)C(=O)N(Cc3ccco3)C1=C[C@H](C(C)C)O[C@@H]2C1CC1,.,/,/,/
